In ChEMBL document CHEMBL1155935, “Epoxydons and a pyrone from the marine-derived fungus Nigrospora sp. PSU-F5” (2008):
Converted amounts (≈) assume the structure as drawn. The source made the active and inactive calls. The rule behind the calls is not given here.

These compounds were tested on Staphylococcus aureus (assay: Antimicrobial activity against methicillin-resistant Staphylococcus aureus).
Format: functional
Method in brief: (§1)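 Agar microdilution MIC. Compounds in DMSO, serially 2-fold diluted and mixed 1:100 into melted Mueller-Hinton agar, giving final concentrations of 0.03–128 µg/mL. Strains were S. aureus ATCC 25923 and MRSA SK1. Inocula were spotted onto the agar and incubated at 35 °C for 18 h. MIC was the lowest concentration preventing visible growth. Vancomycin was the positive control; DMSO agar was the growth control.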
With `CC1=CC(=O)CC(C)(C)[C@@]1(O)/C=C/C(C)=C\C(=O)O[C@H]1C(=O)C(CO)=C[C@@H](O)[C@@H]1O` [NIGROSPOXYDON A] the MIC was > 128 µg/mL. With `O=C1C(CO)=C[C@@H](O)[C@H]2O[C@@H]12` [EPOXYDON] the MIC was 128 µg/mL (≈ 820 µM). With `COC(=O)C(Cc1ccccc1)OC(CC(C)C)C(=O)O[C@H]1C(=O)C(CO)=C[C@@H](O)[C@@H]1O` (stereo partly specified) the Activity was “inactive”. For `COc1cc(/C(C)=C/CO)oc(=O)c1`, the Activity was “inactive”. For `CC1=CC(=O)CC(C)(C)[C@@]1(O)/C=C/C(C)=C\C(=O)O`, the Activity was “inactive”. For `C/C=C(\C)c1cc(OC)cc(=O)o1`, the Activity was “inactive”. For `CC1=CC(=O)CC(C)(C)[C@H]1/C=C/C(C)=C\C(=O)O`, the Activity was “inactive”. For `O=C(O[C@H]1C(=O)C(CO)=C[C@@H](O)[C@@H]1O)c1cccc(O)c1`, the Activity was “inactive”.

The compounds below were run on Staphylococcus aureus (assay: Antimicrobial activity against Staphylococcus aureus).
Format: functional
Method in brief: as §1
Compound `CC1=CC(=O)CC(C)(C)[C@@]1(O)/C=C/C(C)=C\C(=O)O[C@H]1C(=O)C(CO)=C[C@@H](O)[C@@H]1O` [NIGROSPOXYDON A] has an MIC of 64 µg/mL (≈ 152 µM). With `O=C1C(CO)=C[C@@H](O)[C@H]2O[C@@H]12` [EPOXYDON] the MIC was 128 µg/mL (≈ 820 µM). `COC(=O)C(Cc1ccccc1)OC(CC(C)C)C(=O)O[C@H]1C(=O)C(CO)=C[C@@H](O)[C@@H]1O` (stereo partly specified) was tested, and the Activity was “inactive”. In the case of `COc1cc(/C(C)=C/CO)oc(=O)c1`, the Activity is reported as “inactive”. For `CC1=CC(=O)CC(C)(C)[C@@]1(O)/C=C/C(C)=C\C(=O)O`, the Activity was “inactive”. `C/C=C(\C)c1cc(OC)cc(=O)o1` was tested, and the Activity was “inactive”. `CC1=CC(=O)CC(C)(C)[C@H]1/C=C/C(C)=C\C(=O)O` was tested, and the Activity was “inactive”. With `O=C(O[C@H]1C(=O)C(CO)=C[C@@H](O)[C@@H]1O)c1cccc(O)c1` the Activity was “inactive”.
